{"data": "Results of several laboratories", "target": "Inhibitor of nuclear factor kappa-B kinase subunit epsilon (IKBKE, Homo sapiens, UniProt Q14164)", "Sequence (Q14164 1-716, as in one of the studies)": "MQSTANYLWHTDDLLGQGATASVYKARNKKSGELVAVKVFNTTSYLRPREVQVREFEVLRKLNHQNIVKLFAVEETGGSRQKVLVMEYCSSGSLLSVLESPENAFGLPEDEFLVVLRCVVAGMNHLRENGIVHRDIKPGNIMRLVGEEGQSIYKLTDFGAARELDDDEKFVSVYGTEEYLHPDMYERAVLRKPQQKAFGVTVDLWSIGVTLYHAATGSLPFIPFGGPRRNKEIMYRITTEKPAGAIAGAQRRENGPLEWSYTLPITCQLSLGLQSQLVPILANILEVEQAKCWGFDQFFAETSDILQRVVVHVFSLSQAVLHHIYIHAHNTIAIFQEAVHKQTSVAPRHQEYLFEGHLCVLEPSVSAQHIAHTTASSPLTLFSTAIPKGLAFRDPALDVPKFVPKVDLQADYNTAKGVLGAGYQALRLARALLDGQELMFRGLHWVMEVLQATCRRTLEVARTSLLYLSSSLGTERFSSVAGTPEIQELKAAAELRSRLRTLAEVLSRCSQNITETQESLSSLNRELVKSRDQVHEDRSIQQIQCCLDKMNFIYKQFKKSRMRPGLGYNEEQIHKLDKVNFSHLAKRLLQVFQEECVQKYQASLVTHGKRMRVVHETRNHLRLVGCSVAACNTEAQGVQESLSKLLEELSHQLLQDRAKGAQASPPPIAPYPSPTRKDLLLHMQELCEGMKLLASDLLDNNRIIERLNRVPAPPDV", "note": "Protocols differ between the studies behind these lines."}
{"SMILES": "C=CC(=O)N1CCC([C@@H]2CCNc3c(C(N)=O)c(-c4ccc(Oc5ccccc5)cc4)nn32)CC1", "effect on": "enzyme activity", "action": "inhibitor", "tested at": "1 µM", "endpoint": "inhibition", "value": "1%"}
{"SMILES": "C#Cc1cc(-c2cc(Nc3nc(N[C@@H](C)c4ccc(F)cn4)ncc3Cl)n[nH]2)ccc1C=O", "effect on": "enzyme activity", "action": "inhibitor", "tested at": "0.2 µM", "endpoint": "inhibition", "value": "14.7%"}
{"SMILES": "CC(C)S(=O)(=O)c1ccc2nccc(Nc3ccc4sc(C5CCCC5)nc4c3)c2c1", "effect on": "enzyme activity", "action": "inhibitor", "tested at": "1 µM", "endpoint": "activity vs control", "value": "113%"}
{"SMILES": "COc1ccc2[nH]c3c4[nH]c5ccc(OC)cc5c4c4c(c3c2c1)C(=O)NC4=O", "effect on": "binding", "tested at": "1 µM", "endpoint": "remaining binding", "value": "48%"}
{"SMILES": "CO[C@@H]1[C@H](N(C)C(=O)c2ccccc2)C[C@H]2O[C@]1(C)n1c3ccccc3c3c4c(c5c6ccccc6n2c5c31)C(=O)NC4", "effect on": "enzyme activity", "action": "inhibitor", "tested at": "1 µM", "endpoint": "inhibition", "value": "97%"}
{"SMILES": "Cc1ccc(NC(=O)c2ccnc(C(F)(F)F)c2)cc1-c1cc(OCCO)nc(N2CCOCC2)c1", "effect on": "binding", "tested at": "1 µM", "endpoint": "remaining binding", "value": "94%"}
{"SMILES": "Cc1cc(O)c(-c2ccc([C@@H](C)CN(C)C)cc2)c2c1[nH]c(=O)c1sccc12", "effect on": "enzyme activity", "action": "inhibitor", "tested at": "0.1 µM", "endpoint": "inhibition", "value": "-7.74%"}
{"SMILES": "CCCCC(=O)Nc1ccc(-c2ccc3ncn(CCC)c(=O)c3c2)cn1", "effect on": "binding", "method": "competition with immobilised ligand", "tested at": "0.5 µM", "endpoint": "remaining binding", "value": "93%"}
